Source: ChEMBL document CHEMBL1122917, “Vinblastin-23-oyl amino acid derivatives: chemistry, physicochemical data, toxicity, and antitumor activities against P388 and L1210 leukemias” (J Med Chem, 1985)

Legend:
Assay type in all cases: functional
Mus musculus [1] = test: Number of survivors on 30th day at dose 80 mg/kg/day in 10 mice implanted with P388 leukemia cell line
Mus musculus [2] = test: Number of survivors on 30th day at dose 50 mg/kg/day in 10 mice implanted with P388 leukemia cell line
Mus musculus [3] = test: Number of survivors of DBA2 mice on 60th day after inoculation with L1210 leukemia cell line intraperitoneally at a dose of 75 mg/kg/day; 0/10; details: route intraperitoneal
Mus musculus [4] = test: Percent increase in life span at dose 75 mg/kg/day in 10 mice implanted with P388 leukemia cell line
Mus musculus [5] = test: Number of survivors on 60th day at dose 60 mg/kg/day in 10 mice implanted with P388 leukemia cell line
In short: (§1)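 Female DBA2 mice inoculated iv on day 0 with 10^4 P388 cells; single iv treatment on day 1 with drug as sulfate salt in physiological saline. Survival followed; %ILS from all deaths and survivors as (T/C × 100) − 100, maximal MST 30 days; survivors counted on days 30 and 60. Most experiments confirmed three times.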

Mus musculus [6] = test: Number of survivors on 30th day at dose 75 mg/kg/day in 10 mice implanted with P388 leukemia cell line
Mus musculus [7] = test: Number of survivors of DBA2 mice on 60th day after inoculation with L1210 leukemia cell line intravenously at a dose of 55 mg/kg/day; 0/10; details: route intravenous
Mus musculus [8] = test: Percent increase in life span at dose 50 mg/kg/day in 10 mice implanted with P388 leukemia cell line; in short: as §1
Mus musculus [9] = test: Number of survivors of DBA2 mice on 30th day after inoculation with L1210 leukemia cell line intravenously at a dose of 65 mg/kg/day; 0/10; details: route intravenous
Mus musculus [10] = test: Percent increase in life span of DBA2 mice after inoculation with L1210 leukemia intravenously at a dose of 55 mg/lg per day
Mus musculus [11] = test: Percent increase in life span of DBA2 mice after inoculation with L1210 leukemia intravenously at a dose of 70 mg/kg per day; details: route intravenous
In short: (§2)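 Female DBA2 mice inoculated iv on day 0 with 10^4 L1210 cells; drugs given iv as sulfate salts in physiological saline, mostly once on day 1. %ILS from all deaths and survivors as (T/C × 100) − 100; survivors scored on days 30 and 60.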

Mus musculus [12] = test: Number of survivors of DBA2 mice on 30th day after inoculation with L1210 leukemia cell line intravenously at a dose of 70 mg/kg/day; 0/10; details: route intravenous
Mus musculus [13] = test: Percent increase in life span at dose 80 mg/kg/day in 10 mice implanted with P388 leukemia cell line; in short: as §1
Mus musculus [14] = test: Percent increase in life span at dose 60 mg/kg/day in 10 mice implanted with P388 leukemia cell line; in short: as §1
Mus musculus [15] = test: Number of survivors on 60th day at dose 75 mg/kg/day in 10 mice implanted with P388 leukemia cell line
Mus musculus [16] = test: Number of survivors on 60th day at dose 50 mg/kg/day in 10 mice implanted with P388 leukemia cell line
Mus musculus [17] = test: Number of survivors of DBA2 mice on 30th day after inoculation with L1210 leukemia cell line intravenously at a dose of 75 mg/kg/day; 0/10; details: route intravenous
Mus musculus [18] = test: Number of survivors of DBA2 mice on 60th day after inoculation with L1210 leukemia cell line intravenously at a dose of 60 mg/kg/day; 0/10; details: route intravenous
Mus musculus [19] = test: Number of survivors of DBA2 mice on 30th day after inoculation with L1210 leukemia cell line intravenously at a dose of 60 mg/kg/day; 0/10; details: route intravenous
Mus musculus [20] = test: Percent increase in life span of DBA2 mice after inoculation with L1210 leukemia intravenously at a dose of 60 mg/kg per day; details: route intravenous; in short: as §2
Mus musculus [21] = test: Number of survivors on 60th day at dose 80 mg/kg/day in 10 mice implanted with P388 leukemia cell line
Mus musculus [22] = test: Percent increase in life span at dose 55 mg/kg/day in 10 mice implanted with P388 leukemia cell line; in short: as §1
Mus musculus [23] = test: Number of survivors of DBA2 mice on 60th day after inoculation with L1210 leukemia cell line intraperitoneally at a dose of 70 mg/kg/day; 0/10; details: route intraperitoneal
Mus musculus [24] = test: Number of survivors on 60th day at dose 55 mg/kg/day in 10 mice implanted with P388 leukemia cell line
Mus musculus [25] = test: Number of survivors on 30th day at dose 60 mg/kg/day in 10 mice implanted with P388 leukemia cell line
Mus musculus [26] = test: Number of survivors of DBA2 mice on 30th day after inoculation with L1210 leukemia cell line intravenously at a dose of 55 mg/kg/day; 0/10; details: route intravenous
Mus musculus [27] = test: Number of survivors on 30th day at dose 55 mg/kg/day in 10 mice implanted with P388 leukemia cell line
Mus musculus [28] = test: Percent increase in life span of DBA2 mice after inoculation with L1210 leukemia intravenously at a dose of 75 mg/kg per day; details: route intravenous
Mus musculus [29] = test: Number of survivors of DBA2 mice on 60th day after inoculation with L1210 leukemia cell line intravenously at a dose of 65 mg/kg/day; 0/10; details: route intravenous
Mus musculus [30] = test: Percent increase in life span of DBA2 mice after inoculation with L1210 leukemia intravenously at a dose of 65 mg/kg per day; details: route intravenous; in short: as §2

CCOC(=O)[C@H](Cc1ccccc1)NC(=O)[C@@]1(O)[C@H](O)[C@]2(CC)C=CCN3CC[C@@]4(c5cc([C@@]6(C(=O)OC)C[C@H]7C[N@](CCc8c6[nH]c6ccccc86)C[C@](O)(CC)C7)c(OC)cc5N(C)[C@@]14C)[C@@H]32
Survivors (Mus musculus [1]): 0
Survivors (Mus musculus [2]): 1
Survivors (Mus musculus [3]): 0
ILS at 75 mg/kg/day (Mus musculus [4]): 26.6%
Survivors (Mus musculus [5]): 0
Survivors (Mus musculus [6]): 0
Survivors (Mus musculus [7]): 0
ILS at 50 mg/kg/day (Mus musculus [8]): 21.5%
Survivors (Mus musculus [9]): 0
ILS (Mus musculus [10]): 0%
ILS at 70 mg/kg/day (Mus musculus [11]): 13%
Survivors (Mus musculus [12]): 0
ILS at 80 mg/kg/day (Mus musculus [13]): 41.7%
ILS at 60 mg/kg/day (Mus musculus [14]): 13.3%
Survivors (Mus musculus [15]): 0
Survivors (Mus musculus [16]): 1
Survivors (Mus musculus [17]): 0
Survivors (Mus musculus [18]): 0
Survivors (Mus musculus [19]): 0
ILS at 60 mg/kg/day (Mus musculus [20]): 13.9%
Survivors (Mus musculus [21]): 0
ILS at 55 mg/kg/day (Mus musculus [22]): 36.4%
Survivors (Mus musculus [23]): 0
Survivors (Mus musculus [24]): 0
Survivors (Mus musculus [25]): 0
Survivors (Mus musculus [26]): 0
Survivors (Mus musculus [27]): 1
ILS at 75 mg/kg/day (Mus musculus [28]): 25%
Survivors (Mus musculus [29]): 0
ILS at 65 mg/kg/day (Mus musculus [30]): 3.5%
